To fix the notation:
B1: Osa-1-4 twister ribozyme (parent)
chain: CCGCCUAACACUGCCAAUGCCGGUCCCAAGCCCGGAUAAAAGUGGAGGGGGCGG

The text below walks through data of the RNAGym collection of RNA variant scans (doi:10.1002/anie.201605470).

Variants of B1 are the subject of the data set. Description: self-cleavage, relative activity (ratio to wild type); higher = more cleavage; co-transcriptional. The essentials:
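A DNA template was synthesised for a 54-nucleotide twister ribozyme from Oryza sativa, with 97 % wild-type base and 1 % of each other base at each of the 48 positions downstream of the cleavage site. The ribozyme cleaved itself co-transcriptionally during 2 h of in vitro transcription at 37 °C. Reverse transcription with a template-switching oligonucleotide, PCR amplification and deep sequencing followed, and cleavage status came from reads with or without upstream sequence. Relative activity is the fraction cleaved normalised to wild type.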
For A29U, the self-cleavage amounted to 0.21.

With A29G G51C, the self-cleavage was 0.05.

As for A29G G51U, the self-cleavage was 0.06.

For A29G G51A, the self-cleavage was found to be 0.1.

Consider A29G G35C, for which the self-cleavage was 0.05.

Turning to A29G G35U, the self-cleavage turned out to be 0.16.

On to A29G G35A, for which the self-cleavage was determined as 0.24.

As for A29G G13A, the self-cleavage is 0.04.

With A29G G13U, the self-cleavage worked out at 0.03.

Consider A29G G13C, for which the self-cleavage was 0.01.

With A29G G42C, the self-cleavage is 0.06.

A29G G42U: the self-cleavage came out at 0.04.

Take A29G G42A: the self-cleavage was 0.06.

With A29U G34U, the self-cleavage stood at 0.05.

In the case of A29U G34C, the self-cleavage was 0.05.

Consider A29U G34A, for which the self-cleavage was determined as 0.07.

For A29U A8C, the self-cleavage was 0.04.

As for A29U A8G, the self-cleavage stood at 0.11.

Take A29U A8U: the self-cleavage came to 0.05.

As for A29G U12A, the self-cleavage was determined as 0.1.

On to A29G U12C, for which the self-cleavage stood at 0.08.

A29G U12G: the self-cleavage was 0.04.

For A29U A38U, the self-cleavage was 0.09.

As to A29U A38C, the self-cleavage worked out at 0.08.

Turning to A29U A38G, the self-cleavage amounted to 0.09.

On to A29U G22A, for which the self-cleavage is 0.12.

In the case of A29U G22U, the self-cleavage stood at 0.08.

On to A29U G22C, for which the self-cleavage was determined as 0.04.

Regarding A29U C52G, the self-cleavage was found to be 0.12.

Take A29U C52A: the self-cleavage turned out to be 0.08.

Regarding A29U C52U, the self-cleavage was 0.19.

Regarding A29U C9A, the self-cleavage was 0.03.

On to A29U C9U, for which the self-cleavage stood at 0.05.

Turning to A29U C9G, the self-cleavage turned out to be 0.07.

Regarding A29G G54U, the self-cleavage amounted to 0.37.

Regarding A29G G54A, the self-cleavage amounted to 0.15.

Take A29G G54C: the self-cleavage turned out to be 0.08.

Turning to A29G U37A, the self-cleavage worked out at 0.32.

Regarding A29G U37G, the self-cleavage was 0.44.

As to A29G U37C, the self-cleavage is 0.28.

Regarding A29G G19U, the self-cleavage is 0.07.

For A29G G19A, the self-cleavage turned out to be 0.08.

A29G G19C: the self-cleavage was found to be 0.06.

In the case of A29U C31A, the self-cleavage was 0.02.

Consider A29U C31G, for which the self-cleavage was found to be 0.03.

Consider A29U C31U, for which the self-cleavage turned out to be 0.06.

Take A29U A40C: the self-cleavage was found to be 0.03.

A29U A40G: the self-cleavage was 0.08.

For A29U A40U, the self-cleavage was 0.06.

For the variant A29G G34A, the self-cleavage was 0.13.

A29G G34U: the self-cleavage turned out to be 0.05.

Turning to A29G G34C, the self-cleavage was found to be 0.06.

Take A29G G30U: the self-cleavage turned out to be 0.04.

A29G G30A: the self-cleavage was determined as 0.05.

A29G G30C: the self-cleavage amounted to 0.03.

A29G G48U: the self-cleavage came to 0.03.

As to A29G G48A, the self-cleavage came to 0.04.

Consider A29G G48C, for which the self-cleavage worked out at 0.04.

As to A29U C33A, the self-cleavage is 0.04.

Regarding A29U C33U, the self-cleavage was determined as 0.08.

On to A29U C33G, for which the self-cleavage was found to be 0.04.

Regarding A29G G49U, the self-cleavage came out at 0.04.

Take A29G G49C: the self-cleavage worked out at 0.04.

Take A29G G49A: the self-cleavage is 0.05.

On to A29U C11U, for which the self-cleavage is 0.08.

In the case of A29U C11G, the self-cleavage was determined as 0.04.

In the case of A29U C11A, the self-cleavage amounted to 0.05.

Take A29U A36G: the self-cleavage is 0.24.

Consider A29U A36C, for which the self-cleavage turned out to be 0.03.

As to A29U A36U, the self-cleavage is 0.17.

On to A29U G35C, for which the self-cleavage amounted to 0.04.

Consider A29U G35U, for which the self-cleavage turned out to be 0.09.

Turning to A29U G35A, the self-cleavage stood at 0.11.

For A29G U18C, the self-cleavage was 0.23.

Consider A29G U18A, for which the self-cleavage was 0.23.

As to A29G U18G, the self-cleavage came to 0.34.

As for A29G G22C, the self-cleavage was 0.12.

On to A29G G22A, for which the self-cleavage was 0.11.

With A29G G22U, the self-cleavage is 0.06.

In the case of A29U C32U, the self-cleavage is 0.03.

A29U C32A: the self-cleavage was 0.04.

Take A29U C32G: the self-cleavage was 0.03.

Consider A29U C15G, for which the self-cleavage was found to be 0.09.

As for A29U C15U, the self-cleavage was 0.07.

Regarding A29U C15A, the self-cleavage was 0.04.

With A29U C27G, the self-cleavage came out at 0.05.

As for A29U C27U, the self-cleavage amounted to 0.08.

In the case of A29U C27A, the self-cleavage stood at 0.03.

A29U G42U: the self-cleavage is 0.03.

As to A29U G42A, the self-cleavage came to 0.06.

For A29U G42C, the self-cleavage was found to be 0.04.

Consider A29G C52A, for which the self-cleavage came out at 0.16.

Take A29G C52U: the self-cleavage amounted to 0.34.

For A29G C52G, the self-cleavage is 0.22.

On to A29U A41G, for which the self-cleavage is 0.06.

On to A29U A41U, for which the self-cleavage came out at 0.2.

In the case of A29U A41C, the self-cleavage was found to be 0.13.

As to A29U G13C, the self-cleavage came out at 0.01.

In the case of A29U G13U, the self-cleavage was determined as 0.02.

Turning to A29U G13A, the self-cleavage stood at 0.04.

For A29U C14U, the self-cleavage came to 0.05.

As to A29U C14A, the self-cleavage is 0.03.

Turning to A29U C14G, the self-cleavage was 0.04.

With A29U C26A, the self-cleavage came out at 0.03.

On to A29U C26U, for which the self-cleavage was 0.07.

As to A29U C26G, the self-cleavage was 0.05.

In the case of A29G C31U, the self-cleavage is 0.12.

For the variant A29G C31G, the self-cleavage was 0.05.

Take A29U A46G: the self-cleavage is 0.04.

For the variant A29U A46U, the self-cleavage was found to be 0.04.

A29U A46C: the self-cleavage is 0.02.

For the variant A29G G23C, the self-cleavage worked out at 0.04.

Take A29G G23U: the self-cleavage is 0.05.

Consider A29G G23A, for which the self-cleavage came out at 0.07.

Consider A29G G53A, for which the self-cleavage is 0.07.

Regarding A29G G53C, the self-cleavage was determined as 0.06.

Regarding A29G G53U, the self-cleavage came out at 0.07.

Regarding A29U G30A, the self-cleavage amounted to 0.03.

In the case of A29U G30U, the self-cleavage is 0.03.

As to A29U G30C, the self-cleavage was found to be 0.02.

With A29G U24C, the self-cleavage was 0.08.

As to A29G U24G, the self-cleavage was 0.02.

Turning to A29G U24A, the self-cleavage turned out to be 0.07.

A29G C32G: the self-cleavage came to 0.07.

On to A29G C32U, for which the self-cleavage amounted to 0.06.

Regarding A29G C32A, the self-cleavage came out at 0.04.

With A29G U43C, the self-cleavage is 0.08.

Take A29G U43G: the self-cleavage is 0.06.

For the variant A29G U43A, the self-cleavage worked out at 0.07.

Turning to A29G G45U, the self-cleavage amounted to 0.04.

Consider A29G G45A, for which the self-cleavage stood at 0.05.

For A29G G45C, the self-cleavage was 0.03.

In the case of A29U G19C, the self-cleavage amounted to 0.03.

On to A29U G19U, for which the self-cleavage was 0.05.

On to A29U G19A, for which the self-cleavage worked out at 0.05.

Regarding A29U A7G, the self-cleavage was determined as 0.06.

For the variant A29U A7U, the self-cleavage is 0.05.

On to A29U A7C, for which the self-cleavage came out at 0.02.

With A29G G47U, the self-cleavage stood at 0.03.

A29G G47C: the self-cleavage stood at 0.03.

As for A29G G47A, the self-cleavage stood at 0.05.

With A29U C25U, the self-cleavage worked out at 0.1.

On to A29U C25A, for which the self-cleavage came to 0.03.

As for A29U C25G, the self-cleavage came to 0.05.

Consider A29G G44U, for which the self-cleavage was 0.08.

As for A29G G44C, the self-cleavage came to 0.16.

For the variant A29G G44A, the self-cleavage was 0.07.

With A29U G23A, the self-cleavage came out at 0.08.

Turning to A29U G23U, the self-cleavage came to 0.03.

Consider A29U G23C, for which the self-cleavage was determined as 0.03.

As for A29U A39G, the self-cleavage was 0.07.

A29U A39C: the self-cleavage was 0.05.

Turning to A29U A39U, the self-cleavage amounted to 0.07.

Consider A29U G44A, for which the self-cleavage was found to be 0.06.

As to A29U G44C, the self-cleavage was found to be 0.12.

For A29G G50C, the self-cleavage is 0.08.

For A29G G50U, the self-cleavage was 0.17.

With A29G G50A, the self-cleavage was found to be 0.27.

Take A29U C20G: the self-cleavage worked out at 0.03.

With A29U C20A, the self-cleavage worked out at 0.12.

A29U C20U: the self-cleavage was 0.21.

As for A29U C21A, the self-cleavage was 0.05.

Take A29U C21G: the self-cleavage stood at 0.04.

For the variant A29U C21U, the self-cleavage stood at 0.15.

In the case of A29G C33A, the self-cleavage was determined as 0.05.

As to A29G C33G, the self-cleavage worked out at 0.15.

As to A29G C33U, the self-cleavage came out at 0.07.
